Reference: ChEMBL document CHEMBL4715796, “Discovery of Chromane Containing Hepatitis C Virus (HCV) NS5A Inhibitors with Improved Potency against Resistance-Associated Variants” (J Med Chem, 2016)
Numbering of substitutions follows the chain as printed.

Columns and labels:
[1] = Cytotoxicity against human HuH7 cells assessed as reduction in cell viability measured after 72 hrs by Hoechst/Alexa fluor 488 staining based Edu plus cell counting analysis; parameters: species or system Huh-7
Summary of the method: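 Huh7 cells were seeded at 1,200 per well and treated with a 20-point twofold compound dilution series for 72 h, with EdU added for the last 18-20 h. Cells were then fixed and permeabilized, nuclei stained with Hoechst, and EdU labelled with Alexa Fluor 488 by click reaction. Plates were scanned with 405 nm (420-500 nm) and 488 nm (500-530 nm) detection, giving CC50.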

[2] = Selectivity ratio of EC90 for inhibition of NS5A in Hepatitis C virus subtype 3a infected in human HuH7 cells assessed as reduction in viral to EC90 for inhibition of NS5A in Hepatitis C virus subtype 1a; format: cell-based
[3] = Selectivity ratio of EC90 for inhibition of NS5A in Hepatitis C virus subtype 2b infected in human HuH7 cells assessed as reduction in viral to EC90 for inhibition of NS5A in Hepatitis C virus subtype 1a; format: cell-based
[4] = Selectivity ratio of EC90 for inhibition of NS5A in Hepatitis C virus subtype 1b infected in human HuH7 cells assessed as reduction in viral to EC90 for inhibition of NS5A in Hepatitis C virus subtype 1a; format: cell-based
Summary of the method: (§1)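 Fold shift calculated against the GT1a EC90, using EC90 values from the luciferase replicon assay in Huh7-derived cells.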

[5] = test system: Nonstructural protein 5A (Hepatitis C virus), Q5L478 [UNDEFINED MUTATION]; test: Inhibition of NS5A L31V mutant in Hepatitis C virus subtype 1b
Summary of the method: (§2)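 NS5A resistance variants engineered into GT1a-H77 or GT1b-Con1 replicons. Each variant replicon is transfected transiently by electroporation into a Huh7-derived cell line. Percent inhibition is taken from the drop in luciferase signal at each compound concentration, and EC90 is calculated from these. Values are means of at least two experiments.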

[6] = test system: T1, Nonstructural protein 5A (Hepatitis C virus), Q5L478 [Y93N]; test: Inhibition of NS5A Y93N mutant in Hepatitis C virus subtype 1a; summary of the method: as §2
T1 sequence (whole entry): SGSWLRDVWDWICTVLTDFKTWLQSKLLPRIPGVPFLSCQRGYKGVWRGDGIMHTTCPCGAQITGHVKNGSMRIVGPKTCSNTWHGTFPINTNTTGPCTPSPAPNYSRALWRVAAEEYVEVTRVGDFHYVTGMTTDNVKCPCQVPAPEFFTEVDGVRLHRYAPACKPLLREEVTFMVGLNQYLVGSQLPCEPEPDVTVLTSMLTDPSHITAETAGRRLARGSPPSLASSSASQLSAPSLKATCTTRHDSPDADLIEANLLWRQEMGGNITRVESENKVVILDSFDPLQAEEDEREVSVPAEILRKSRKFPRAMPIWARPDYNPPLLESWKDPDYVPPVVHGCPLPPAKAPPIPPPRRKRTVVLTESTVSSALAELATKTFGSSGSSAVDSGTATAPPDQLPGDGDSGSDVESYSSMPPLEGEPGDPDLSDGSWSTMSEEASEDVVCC

[7] = test system: T2, Nonstructural protein 5A (Hepatitis C virus), Q5L478 [Y93H]; test: Inhibition of NS5A Y93H mutant in Hepatitis C virus subtype 1b; summary of the method: as §2
T2 sequence (whole entry): T1 sequence (whole entry) with N93H

[8] = test system: Nonstructural protein 5A (Hepatitis C virus), Q5L478 [UNDEFINED MUTATION]; test: Inhibition of NS5A Q30R mutant in Hepatitis C virus subtype 1a; summary of the method: as §2
[9] = test system: Hepatitis C virus subtype 1a; test: Inhibition of NS5A Q30D mutant in Hepatitis C virus subtype 1a; summary of the method: as §2
[10] = Oral bioavailability in male Wistar Han rat at 10 mg/kg post overnight fasting measured upto 24 hrs by LC-MS/MS analysis; format: ADME, organism-based; conditions: in vivo
Summary of the method: (§3)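 Overnight-fasted male Wistar Han rats or Beagle dogs, two animals per group, 24 h study. IV in 60% PEG200 (rat 2 mg/kg, dog 1 mg/kg). PO in 10% Tween (rat 10 mg/kg, dog 5 mg/kg). Blood sampled up to 24 h, plasma separated by centrifugation, and drug measured by LC/MS. MRT reported for the IV route.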

[11] = Drug concentration in male Wistar Han rat at 10 mg/kg, po measured after 24 hrs by LC/MS analysis; format: ADME, organism-based; conditions: in vivo, read-out: Drug uptake; summary of the method: as §3
[12] = Cmax in male Wistar Han rats at 10 mg/kg, po administered post overnight fasting measured upto 24 hrs by LC-MS/MS analysis; format: ADME, organism-based; parameters: route oral, dose 10 mg/kg, time <=24; conditions: rat, in vivo; summary of the method: as §3
[13] = AUC in male Wistar Han rats at 10 mg/kg, po administered post overnight fasting measured upto 24 hrs by LC-MS/MS analysis; format: ADME, organism-based; parameters: route oral, dose 10 mg/kg, time <=24; conditions: rat, in vivo; summary of the method: as §3
[14] = Clearance in male Wistar Han rats at 2 mg/kg, iv administered post overnight fasting measured upto 24 hrs by LC-MS/MS analysis; format: ADME, organism-based; conditions: rat, in vivo; summary of the method: as §3
[15] = Half-life in male Wistar Han rats at 2 mg/kg, iv administered post overnight fasting measured upto 24 hrs by LC-MS/MS analysis; format: ADME, organism-based; conditions: rat, in vivo; summary of the method: as §3
[16] = test system: Nonstructural protein 5A (Hepatitis C virus), Q5L478 [UNDEFINED MUTATION]; test: Inhibition of NS5A L31V mutant in Hepatitis C virus subtype 1a infected in human HuH7 cells assessed as reduction in viral replication by luciferase reporter gene assay; format: cell-based; conditions: Huh-7; summary of the method: as §2
[17] = test system: T2, Nonstructural protein 5A (Hepatitis C virus), Q5L478 [Y93H]; test: Inhibition of NS5A Y93H mutant in Hepatitis C virus subtype 1a infected in human HuH7 cells assessed as reduction in viral replication by luciferase reporter gene assay; format: cell-based; conditions: Huh-7; summary of the method: as §2
Huh-7 [18] = test: Inhibition of NS5A in Hepatitis C virus subtype 4a infected in human HuH7 cells assessed as reduction in viral replication by luciferase reporter gene assay; format: cell-based
Summary of the method: (§4)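 Transient replicon assay with GT1a-H77, GT1b-Con1 or chimeric replicons, electroporated into a Huh7-derived cell line. Percent inhibition of replication, read as a drop in luciferase signal, was calculated at each concentration to give EC90. Values are means of at least two experiments.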

Huh-7 [19] = test: Inhibition of NS5A in Hepatitis C virus subtype 3a infected in human HuH7 cells assessed as reduction in viral replication by luciferase reporter gene assay; format: cell-based; summary of the method: as §4
Huh-7 [20] = test: Inhibition of NS5A in Hepatitis C virus subtype 2b infected in human HuH7 cells assessed as reduction in viral replication by luciferase reporter gene assay; format: cell-based; summary of the method: as §4
Huh-7 [21] = test: Inhibition of NS5A in Hepatitis C virus subtype 1b infected in human HuH7 cells assessed as reduction in viral replication by luciferase reporter gene assay; format: cell-based; summary of the method: as §4
Huh-7 [22] = test: Inhibition of NS5A in Hepatitis C virus subtype 1a infected in human HuH7 cells assessed as reduction in viral replication by luciferase reporter gene assay; format: cell-based; summary of the method: as §4
[23] = Selectivity ratio of EC90 for inhibition of NS5A L31V mutant in Hepatitis C virus subtype 1b to EC90 for Selectivity ratio of EC90 for inhibition of NS5A in Hepatitis C virus subtype 1a
Summary of the method: (§5)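 Fold shift is calculated against the GT1a EC90. The variant EC90 comes from a transient replicon assay: the NS5A variant is introduced into a GT1a-H77 or GT1b-Con1 replicon and electroporated into Huh7-derived cells. The read-out is reduced luciferase signal. EC90s are means of at least two experiments.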

[24] = Selectivity ratio of EC90 for inhibition of NS5A Y93H mutant in Hepatitis C virus subtype 1b to EC90 for Selectivity ratio of EC90 for inhibition of NS5A in Hepatitis C virus subtype 1a; summary of the method: as §5
[25] = test system: Hepatitis C virus subtype 1a; test: Selectivity ratio of EC90 for inhibition of NS5A Y93N mutant in Hepatitis C virus subtype 1a to EC90 for Selectivity ratio of EC90 for inhibition of NS5A in Hepatitis C virus subtype 1a; summary of the method: as §5
[26] = test system: Hepatitis C virus subtype 1a; test: Selectivity ratio of EC90 for inhibition of NS5A Q30D mutant in Hepatitis C virus subtype 1a to EC90 for Selectivity ratio of EC90 for inhibition of NS5A in Hepatitis C virus subtype 1a; summary of the method: as §5
[27] = test system: Hepatitis C virus subtype 1a; test: Selectivity ratio of EC90 for inhibition of NS5A Q30R mutant in Hepatitis C virus subtype 1a to EC90 for Selectivity ratio of EC90 for inhibition of NS5A in Hepatitis C virus subtype 1a; summary of the method: as §5
[28] = Selectivity ratio of EC90 for inhibition of NS5A L31V mutant in Hepatitis C virus subtype 1a infected in human HuH7 cells assessed as reduction in viral to EC90 for inhibition of NS5A in Hepatitis C virus subtype 1a; format: cell-based; summary of the method: as §5
[29] = Selectivity ratio of EC90 for inhibition of NS5A Y93H mutant in Hepatitis C virus subtype 1a infected in human HuH7 cells assessed as reduction in viral to EC90 for inhibition of NS5A in Hepatitis C virus subtype 1a; format: cell-based; summary of the method: as §5
[30] = Selectivity ratio of EC90 for inhibition of NS5A in Hepatitis C virus subtype 4a infected in human HuH7 cells assessed as reduction in viral to EC90 for inhibition of NS5A in Hepatitis C virus subtype 1a; format: cell-based; summary of the method: as §1
[31] = test system: Hepatitis C virus subtype 1a; test: Selectivity ratio of EC90 for inhibition of NS5A R155K V36 mutant in Hepatitis C virus subtype 1a to EC90 for Selectivity ratio of EC90 for inhibition of NS5A in Hepatitis C virus subtype 1a
[32] = test system: Hepatitis C virus subtype 1a; test: Selectivity ratio of EC90 for inhibition of NS5A R155K mutant in Hepatitis C virus subtype 1a to EC90 for Selectivity ratio of EC90 for inhibition of NS5A in Hepatitis C virus subtype 1a
[33] = test system: Hepatitis C virus subtype 1b; test: Inhibition of NS3 D168Y mutant in Hepatitis C virus subtype 1b
[34] = test system: Hepatitis C virus subtype 1a; test: Inhibition of NS3 R155K mutant in Hepatitis C virus subtype 1a
[35] = test system: Hepatitis C virus subtype 1a; test: Inhibition of NS3 R155K/V36M mutant in Hepatitis C virus subtype 1a
[36] = Selectivity ratio of EC90 for inhibition of NS3 D168Y mutant in Hepatitis C virus subtype 1b to EC90 for Selectivity ratio of EC90 for inhibition of NS5A in Hepatitis C virus subtype 1a

| SMILES | Selectivity ratio [2] | Selectivity ratio [3] | Selectivity ratio [4] | EC90 [5] [nM] | EC90 [6] [nM] | EC90 [7] [nM] | EC90 [8] [nM] | EC90 [9] [nM] | EC90 [16] [nM] | EC90 (Huh-7 [18]) [nM] | EC90 (Huh-7 [19]) [nM] | EC90 (Huh-7 [20]) [nM] | EC90 (Huh-7 [21]) [nM] | EC90 (Huh-7 [22]) [nM] | Selectivity ratio [23] | Selectivity ratio [24] | Selectivity ratio [25] | Selectivity ratio [26] | Selectivity ratio [27] | Selectivity ratio [28] | also measured |
| --- | --- | --- | --- | --- | --- | --- | --- | --- | --- | --- | --- | --- | --- | --- | --- | --- | --- | --- | --- | --- | --- |
| COC(=O)N[C@H](C(=O)N1CCC[C@H]1c1ncc(-c2cc(F)c3c(c2)OC(c2ccc4c(c2)OCCC4)n2c-3cc3cc(-c4cnc([C@@H]5CCCN5C(=O)[C@@H](NC(=O)OC)C(C)C)[nH]4)ccc32)[nH]1)C(C)C (stereo partly drawn) [listing 1 of 2 here] |  |  |  |  |  |  |  |  |  |  |  |  |  |  |  |  |  |  |  |  | CC50 at 72 h [1]: > 50000 nM |
| COC(=O)N[C@H](C(=O)N1CCC[C@H]1c1ncc(-c2cc(F)c3c(c2)OC(c2ccc4c(c2)OCCC42CC2)n2c-3cc3cc(-c4cnc([C@@H]5CCCN5C(=O)[C@@H](NC(=O)OC)C(C)C)[nH]4)ccc32)[nH]1)C(C)C.O=C(O)C(F)(F)F.O=C(O)C(F)(F)F (stereo partly drawn) | 2 | 40 | 1 | 0.005 | 0.9 | 0.02 | 0.03 | 1.2 | 0.006 | 0.006 | 0.01 | 0.2 | 0.004 | 0.003 | 2 | 7 | 300 | 400 | 10 | 1 | bioavailability [10]: 2%; concentration at 24 h [11]: 1 nM; Cmax [12]: 29 nM; AUC at 24 h [13]: 0.24 µM·h; clearance [14]: 15 mL/min/kg; half-life [15]: 8.5 h; EC90 [17]: 0.1 nM; Selectivity ratio [29]: 20; Selectivity ratio [30]: 1 |
| COC(=O)N[C@H](C(=O)N1CCC[C@H]1c1ncc(-c2cc(F)c3c(c2)OC(c2ccc4c(c2)OCCC4)n2c-3cc3cc(-c4cnc([C@@H]5CCCN5C(=O)[C@@H](NC(=O)OC)C(C)C)[nH]4)ccc32)[nH]1)C(C)C (stereo partly drawn) [listing 2 of 2 here] | 3 | 100 | 1 | 0.005 | 0.2 | 0.07 | 0.02 | 0.9 | 0.02 | 0.002 | 0.01 | 0.3 | 0.003 | 0.003 | 2 | 23 | 67 | 300 | 7 | 7 | Selectivity ratio [31]: 1; Selectivity ratio [32]: 1; Selectivity ratio [29]: 167; Selectivity ratio [30]: 1; EC90 [33]: 0.002 nM; EC90 [34]: 0.0001 nM; EC90 [35]: 0.001 nM; Selectivity ratio [36]: 1 |
